Results on 14 compounds are retold here after ChEMBL document CHEMBL1125548, “Synthesis and pharmacological studies of N-substituted 6-[(2-aminoethyl)amino]-1,3-dimethyl-2,4(1H,3H)-pyrimidinediones, novel class III antiarrhythmic agents” (1992).

Assay [1] concerns Canis familiaris. The experiment in a line: The percentage change of the duration of action potential at 75% repolarization was measured before and after the administration at 1.0 ug/mL. It counts as functional, Canis lupus familiaris. A digest of the protocol:
(§1)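 Canine right-ventricular Purkinje fibers (mongrel dogs 7–11 kg, thiopental-anesthetized) superfused with Tyrode's (pH 7.5, 36 °C, gassed 95% O2/5% CO2). Compounds diluted from 1 mM water stock and added cumulatively. Readings taken 20 min after solution exchange. Result given as percent change in action potential duration.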

Assay [2] relates to Canis familiaris. The experiment in a line: Percentage change of the duration of action potential at 75% repolarization was measured before and after the administration at 10.0 ug/mL. It counts as functional, Canis lupus familiaris. Put shortly:
as §1

The subject of assay [3] is Canis familiaris. The assay is described as follows: The percentage change of the duration of action potential at 75% repolarization was measured before and after the administration at 3.0 ug/mL. In kind it is functional, Canis lupus familiaris. Put shortly: as §1
Assay [4] deals with Canis familiaris. The assay is described as follows: The prolongation effect of the atrial and ventricular effective refractory period was measured before and after the administration at 0.3 mg/kg.
For assay [5], the system named is Canis familiaris. The experiment in a line: Concentration required for 50% inhibition of tachycardia induced by isoproterenol (0.5ug/mL, iv) in anesthetized dog. In kind it is functional. Conditions: Canis lupus familiaris, read-out: ID50 (the source's name).
Assay [6] relates to Canis familiaris. The experiment in a line: The percentage change in the effective refractory period was measured before and after the administration at 0.1 mg/kg. In kind it is functional, Canis lupus familiaris. Conditions: dose 1.0 mg/kg; in the assay text read “1.0 mg/kg” for “0.1 mg/kg”. A digest of the protocol: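 In vivo, mongrel dogs of either sex (7–13 kg), anesthetized with pentobarbital sodium 30 mg/kg iv. Left femoral artery cannulated for arterial pressure, femoral vein for drug dosing. Effective refractory period measured before and after administration.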

Each structure is given as a SMILES string. Where only a bound is given, the exact number is not on record here.

Turning to `Cn1c(N2CCN(CCCc3ccc([N+](=O)[O-])cc3)CC2)cc(=O)n(C)c1=O.O=C(O)C(=O)O`, the APD75 in the assay on Canis familiaris [1] turned out to be 17%; with Canis familiaris [2] it was 31%; with Canis familiaris [3], 22%. The compound further registered an ERP in the assay on Canis familiaris [4] of 14.3%.

In the case of `CS(=O)(=O)O.Cn1c(N2CCN(CCCOc3ccccc3)CC2)cc(=O)n(C)c1=O`, the APD75 in the assay on Canis familiaris [1] worked out at 7%; with Canis familiaris [3] it was 22%. Further, the ED50 in the assay on Canis familiaris [5] was greater than 5 mg/kg.

As for `CCN(CC)CCNC(=O)c1ccc(NS(C)(=O)=O)cc1` [SEMATILIDE], the APD75 in the assay on Canis familiaris [1] was 19%; with Canis familiaris [3], 29%.

In the case of `Cl.Cn1c(N2CCN(CCOc3ccc([N+](=O)[O-])cc3)CC2)cc(=O)n(C)c1=O`, the APD75 in the assay on Canis familiaris [1] amounted to 8%; with Canis familiaris [2], 43%; with Canis familiaris [3], 22%.

As to `Cl.Cl.Cn1c(N2CCN(CC(O)COc3ccccc3)CC2)cc(=O)n(C)c1=O` (stereo not drawn), the APD75 in the assay with Canis familiaris [1] amounted to 3.5%; with Canis familiaris [3] it was 13.7%. In the assay with Canis familiaris [5], the ED50 was greater than 5 mg/kg.

Consider `Cl.Cl.Cn1c(N2CCN(CCCOc3ccc([N+](=O)[O-])cc3)CC2)cc(=O)n(C)c1=O`, for which the APD75 with Canis familiaris [1] is 17%; in the assay on Canis familiaris [2] it was 30%; in the assay with Canis familiaris [3], 22%. This compound also registered an ERP with Canis familiaris [6] of 15.8%.

For the compound `CC(C)NCC(O)c1ccc(NS(C)(=O)=O)cc1` (stereo not drawn) [SOTALOL], the APD75 in the assay on Canis familiaris [1] was 0.7%; in the assay on Canis familiaris [2], 11.2%; in the assay with Canis familiaris [3], 8%.

As for `CCN(CCCc1ccc([N+](=O)[O-])cc1)CCNc1cc(=O)n(C)c(=O)n1C.Cl`, the APD75 in the assay with Canis familiaris [1] is 11%; in the assay with Canis familiaris [3], 16%.

On to `Cl.Cn1c(N2CCN(CCCOc3ccccc3Cl)CC2)cc(=O)n(C)c1=O`, for which the values for the APD75 with Canis familiaris [2] and in the assay on Canis familiaris [3] were 7% and 0%, respectively.

In the assay with Canis familiaris [3], `CNS(=O)(=O)c1ccc(OCCCN2CCN(c3cc(=O)n(C)c(=O)n3C)CC2)cc1.Cl` registered an APD75 of 0%.

Take `Cn1c(NCCNCCCc2ccc([N+](=O)[O-])cc2)cc(=O)n(C)c1=O.O=C(O)C(=O)O`: the results for the APD75 in the assay on Canis familiaris [1], in the assay with Canis familiaris [2] and with Canis familiaris [3] were 9%, 16% and 12%, respectively.

For `CSc1ccccc1OCCCN1CCN(c2cc(=O)n(C)c(=O)n2C)CC1.Cl`, the APD75 in the assay with Canis familiaris [1], with Canis familiaris [2] and in the assay on Canis familiaris [3] was 0% each time.

In turn, `Cl.Cl.Cn1c(N2CCN(CCCOc3ccc(N)cc3)CC2)cc(=O)n(C)c1=O` returned an APD75 in the assay on Canis familiaris [3] of 4%.

Take `Cn1c(NCCNCC(O)COc2ccccc2F)cc(=O)n(C)c1=O` (stereo not drawn): the APD75 with Canis familiaris [1] came to 4.1%; in the assay with Canis familiaris [2], 15.6%; with Canis familiaris [3], 8.3%. The ED50 with Canis familiaris [5] came to 0.003 mg/kg.
